Measurements taken from ChEMBL document CHEMBL2417499, “Structure-activity relationship studies of Niemann-Pick type C1-like 1 (NPC1L1) ligands identified by screening assay monitoring pharmacological chaperone effect” (Bioorg Med Chem, 2013).
Active and inactive are the calls of the source. The calls are words filed in the database; no cut-off is given here.

Key:
HEK293 [1] = assay: Binding affinity to human GFP-tagged NPC1L1 L1072T/L1168I mutant expressed in HEK293 cells assessed as localization to endoplasmic reticulum and plasma membrane at 10 uM after 24 hrs by fluorescence microscopic analysis; assay type: cell-based
Outline: (§1)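 HEK293 cells stably expressing NPC1L1-GFP mutant from a CMV promoter, kept under G418 (0.4 mg/mL). Seeded at 6,000 cells/well on poly-lysine-coated glass in DMEM with 1% FBS. Dosed next day in 0.1% DMSO final for 24 h, then fixed in 3.7% formaldehyde and imaged at ×100. Each cell in 25 images scored ER 0 to PM 1; mean reported as % plasma membrane localization.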

HEK293 [2] = assay: Competitive binding affinity to human GFP-tagged NPC1L1 L1072T/L1168I mutant expressed in HEK293 cells assessed as localization to endoplasmic reticulum and plasma membrane at 0.01 to 10 uM after 24 hrs by fluorescence microscopic analysis in presence of N,N-(Dimethyl)-delta(5)-cholenamid-3beta-yl N,N-bis(2-hydroxyethyl)carbamate; assay type: cell-based
HEK293 [3] = assay: Binding affinity to human GFP-tagged NTD-deleted NPC1L1 L1072T/L1168I mutant expressed in HEK293 cells assessed as protein stabilization after 24 hrs by fluorescence assay; assay type: cell-based
Outline: (§2)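 Stable HEK293 lines were grown to 70% confluency in phenol red-free medium in 12-well plates and exposed to vehicle or compound for 24 h. Supernatant GFP fluorescence was read and normalized to BCA total protein, n = 3.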

[4] = Binding affinity to human GFP-tagged NPC1L1 L1072T/L1168I mutant expressed in HEK293 cells assessed as localization to endoplasmic reticulum and plasma membrane after 24 hrs by fluorescence microscopic analysis; assay type: cell-based; conditions: read-out: EC50
Outline: (§3)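 HEK293 cells stably expressing the GFP-tagged construct (G418 0.4 mg/mL) were seeded at 6,000 cells/well in DMEM with 1% FBS on poly-lysine-coated glass. On day 2 they were treated for 24 h, final DMSO 0.1%. Cells were fixed in 3.7% formaldehyde and imaged at ×100. Across 25 images, cells were scored ER 0 to PM 1 and averaged as % plasma membrane localization. EC50 was taken from this score.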

[5] = target: T1, NPC intracellular cholesterol transporter 1 (Homo sapiens, UniProt O15118); assay: (§4) Binding affinity to NPC1 (unknown origin)
T1 sequence (O15118 whole entry): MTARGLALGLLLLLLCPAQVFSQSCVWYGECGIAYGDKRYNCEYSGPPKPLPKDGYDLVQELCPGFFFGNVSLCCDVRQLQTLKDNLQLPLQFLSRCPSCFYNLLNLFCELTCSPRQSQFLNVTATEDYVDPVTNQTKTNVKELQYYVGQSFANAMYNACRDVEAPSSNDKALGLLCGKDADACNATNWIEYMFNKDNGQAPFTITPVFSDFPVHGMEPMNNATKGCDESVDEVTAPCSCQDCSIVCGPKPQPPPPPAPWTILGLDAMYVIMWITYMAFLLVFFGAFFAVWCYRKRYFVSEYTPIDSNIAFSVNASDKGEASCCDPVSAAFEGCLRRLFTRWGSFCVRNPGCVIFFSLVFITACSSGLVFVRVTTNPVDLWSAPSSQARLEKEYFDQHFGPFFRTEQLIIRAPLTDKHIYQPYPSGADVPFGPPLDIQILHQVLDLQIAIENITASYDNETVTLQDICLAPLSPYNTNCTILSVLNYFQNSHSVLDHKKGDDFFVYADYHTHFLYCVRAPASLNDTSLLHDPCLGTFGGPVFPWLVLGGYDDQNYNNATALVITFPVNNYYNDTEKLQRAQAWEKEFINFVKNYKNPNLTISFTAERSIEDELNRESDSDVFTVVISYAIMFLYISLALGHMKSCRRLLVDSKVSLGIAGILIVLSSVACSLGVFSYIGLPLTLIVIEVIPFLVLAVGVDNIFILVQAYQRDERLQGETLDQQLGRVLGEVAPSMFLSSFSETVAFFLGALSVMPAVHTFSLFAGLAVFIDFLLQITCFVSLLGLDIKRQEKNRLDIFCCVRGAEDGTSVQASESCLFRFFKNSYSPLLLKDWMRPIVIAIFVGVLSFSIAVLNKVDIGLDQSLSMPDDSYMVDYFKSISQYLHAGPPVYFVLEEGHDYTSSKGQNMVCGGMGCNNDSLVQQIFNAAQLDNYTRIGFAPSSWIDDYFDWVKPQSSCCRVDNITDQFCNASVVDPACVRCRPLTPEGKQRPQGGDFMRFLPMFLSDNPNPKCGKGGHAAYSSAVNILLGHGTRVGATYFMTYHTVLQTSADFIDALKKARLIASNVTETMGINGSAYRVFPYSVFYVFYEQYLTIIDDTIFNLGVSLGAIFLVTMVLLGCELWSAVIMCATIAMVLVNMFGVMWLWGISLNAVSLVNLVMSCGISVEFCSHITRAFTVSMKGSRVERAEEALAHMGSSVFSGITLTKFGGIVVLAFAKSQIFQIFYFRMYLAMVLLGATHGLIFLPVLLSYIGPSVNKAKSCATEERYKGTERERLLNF

Homo sapiens = species on record: Homo sapiens; assay: Selectivity ratio of EC50 for NPC1 (unknown origin) to EC50 for human GFP-tagged NPC1L1 L1072T/L1168I mutant
[6] = Binding affinity to human GFP-tagged NTD-deleted NPC1L1 L1072T/L1168I mutant expressed in HEK293 cells assessed as localization to plasma membrane after 24 hrs by fluorescence microscopic analysis; assay type: cell-based; outline: as §3
HEK293 [7] = assay: Binding affinity to human GFP-tagged NPC1L1 L1072T/L1168I mutant expressed in HEK293 cells assessed as protein stabilization after 24 hrs by fluorescence assay; assay type: cell-based; outline: as §2
HEK293 [8] = assay: Binding affinity to human GFP-tagged NPC1L1 L1072T/L1168I mutant expressed in HEK293 cells assessed as localization to endoplasmic reticulum and plasma membrane at 3 uM after 24 hrs by fluorescence microscopic analysis; assay type: cell-based; outline: as §1
[9] = target: T2, NPC intracellular cholesterol transporter 1 (Homo sapiens) (UniProt O15118); assay: as §4
T2 sequence (whole entry): T1 sequence (O15118 whole entry)

HEK293 [10] = assay: Binding affinity to human GFP-tagged NTD-deleted NPC1L1 L1072T/L1168I mutant expressed in HEK293 cells assessed as localization to plasma membrane at 10 uM after 24 hrs by fluorescence microscopic analysis; assay type: cell-based
Outline: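 HEK293 cells stably expressing the GFP-tagged NTD-deleted mutant were treated for 24 h with 0.1% final DMSO, then fixed in 3.7% formaldehyde. Cells were imaged at ×100 and scored from ER (0) to PM (1) over 25 images, reported as % plasma membrane localization.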

O=C1[C@H](CC[C@H](O)c2ccc(F)cc2)[C@@H](c2ccc(O)cc2)N1c1ccc(F)cc1
Activity (HEK293 [1]): inactive
Activity (HEK293 [2]): inactive

C[C@H](CCC(=O)N(C)C)[C@H]1CC[C@H]2[C@@H]3CC=C4C[C@@H](OC(=O)N(CCO)CCO)CC[C@]4(C)[C@H]3CC[C@]12C
Activity (HEK293 [3]): Active
EC50 [4]: 650 nM
EC50 [5]: 1600 nM
Ratio EC50 (Homo sapiens): 2.5
EC50 [6]: 1700 nM
Activity (HEK293 [7]): Dose-dependent effect

CC(C)CCC[C@@H](C)[C@H]1CC[C@H]2[C@@H]3C[C@@H](O)[C@@]4(O)C[C@@H](O)CC[C@]4(C)[C@H]3CC[C@]12C
Activity (HEK293 [8]): inactive
Activity [9]: Active

CCCCN(CCCC)C(=O)O[C@H]1CC[C@@]2(C)C(=CC[C@H]3[C@@H]4CC[C@H]([C@H](C)CCC(=O)N(C)C)[C@@]4(C)CC[C@@H]32)C1
Activity (HEK293 [1]): inactive
Activity (HEK293 [10]): inactive
